Insulin prom up = insulin promoter activators in MIN6 cells, imaging, high-content screening, mouse beta cells | MIN6 insulin promoter-GFP reporter; stronger effect = higher value | z-score at 5 µM | 190,000 compounds, 0.3% hits | AID 1625, 2009;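 active = z-score above 3 at 5 µM with at least 500 cells counted in the well; inconclusive = wells under 500 cells, flagged as cytotoxic or low count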
WT yeast gro inh = growth inhibition of WT strain, primary screen, mitochondrial fusion inhibitor project, WT and mutant strains, chemical genetic. mitochondrial fusion phenotypic screen. inhibition, % at 10 µM. 190,000 compounds, 2.1% hits. AID 1362, 2008; in the data active = inhibition above about 58%; tested in S. cerevisiae
Cl transport mod = KCC2 cotransporter modulators, thallium flux, primary screen, cell-based, HEK293 KCC2, FluoZin-2 fluorescence, MLSMR | Solute carrier family 12 member 5 (Homo sapiens), Q9H2X9 | KCC2 cells, thallium flux FluoZin-2 fluorescence | B-score of Tl+ flux slope (higher = more flux/activation; lower = inhibition) at 10 µM | 190,000 compounds, 2.2% hits | AID 1456, 2008;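 active = thallium flux slope and its plate-corrected score both differing from the plate sample mean at a set confidence after two filtering rounds, in either direction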;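 note: slope of fluorescence scaled to starting intensity during 10 to 20 s after thallium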
Rad51 HR inh = human RAD51 strand exchange inhibitors, primary screen, biochemical, fluorescence; 200,000 compounds, 0.085% hits; hRad51 DNA strand exchange, fluorescence dequenching; DNA repair protein RAD51 homolog 1 (Homo sapiens), Q06609; AID 1385, 2008; inhibition, % at 10 µM;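 active = inhibition above 40% at the single screening dose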;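 note: 0% = DMSO control wells and 100% = blanks with heterologous ssDNA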
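Material: human Rad51–ssDNA filaments; Probe or stimulus: labelled 47-mer dsDNA for strand exchange; Doses: single 10 µM dose; Incubation: 37 °C 15-min filament assembly, 30-min compound preincubation, 15-min exchange; Technique: FRET fluorescence dequenching, excitation 485 nm, emission 520 nm; Measure: Fluorescence-based percent inhibition, control- and blank-normalised; Benchmarks: plate control and blank wells.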
Autophagy HCS = autophagy modulators in MEF cells, primary screen, imaging, high-content, MEF GFP-LC3 | MEF GFP-LC3 puncta imaging; test concentration mostly 10 µM | calls only at 10 µM (by protocol) | 190,000 compounds, 0.98% hits | AID 463193, 2010;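 active = percentage of spot-positive cells more than 3 SD above its plate mean, without a fluorescence outlier flag or 80% toxicity; inconclusive = no clear call, values can overlap the other calls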;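 note: spot-positive cell cutoff set from DMSO-treated cells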
SKKanGAS inh = S. pyogenes SKKanGAS growth inhibitors in kanamycin, primary screen, streptokinase expression inhibitor project, SKKanGAS strain, BacTiter-Glo luminescence. inhibition, % at 7.5 µM. 6 h. AID 1662, 2009. 300,000 compounds, 1.3% hits;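 active = mean replicate score, as percent of positive control median, at least 50; inconclusive = mean below 50 but one replicate at or above 50; inactive = mean and every replicate below 50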;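 note: strain carries kanamycin resistance gene driven by streptokinase promoter and grows in 40 µg/ml kanamycin; loss of luminescence reflects streptokinase promoter inhibition or plain growth inhibition; 0% = median of DMSO wells and 100% = positive control at its reference dose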
KCC2 secondary = KCC2 modulators in sodium-free buffer, confirmation, cell-based, HEK293 KCC2, thallium flux, secondary assay. normalised thallium flux (F/F0 slope) at 10 µM. 3,700 compounds, 15% hits. shares compounds with Cl transport mod. FluoZin2 fluorescence; stronger effect = higher value;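 active = thallium flux slope above the same plate's solvent-only control mean plus 3 SD; inconclusive = the two replicate wells disagree; inactive = no significant difference from solvent-only control wells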
KCC2 bumet counter = thallium flux persisting under bumetanide in KCC2 cells, confirmation, counter-screen for KCC2 modulator project, cell-based, HEK293 KCC2, FluoZin2, secondary assay 3 | normalized thallium flux at 10 µM | 3,700 compounds, 49% hits | HEK293-KCC2 + bumetanide/ouabain; stronger effect = higher value | shares compounds with Cl transport mod | AID 1714, 2009;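 active = thallium entry rate above the same plate's blocked-transporter control wells by more than 3 SD; inconclusive = the two repeat wells disagree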;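 note: raw slope of fluorescence over initial fluorescence between 10 and 20 s after thallium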
KCC2 secondary2 = KCC2 modulators without ouabain present, confirmation, cell-based, HEK293 KCC2, thallium flux, FluoZin2, secondary assay 2; normalized thallium flux at 10 µM; 3,700 compounds, 23% hits; thallium flux FluoZin2 fluorescence; actives lie on both sides; F/F0 rise rate, 10–20 s post-thallium; shares compounds with Cl transport mod;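 active = thallium flux slope more than 3 SD above or below the plate's solvent-only control mean, mostly below; inconclusive = the two repeat wells disagreed; inactive = no significant shift from solvent-only controls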;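 note: raw slope with 0.1% DMSO as baseline and bumetanide as block control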
HEK counter1 = thallium flux modulation in parental HEK cells, confirmation, counter-screen for KCC2 modulator project, cell-based, counterscreen 1. shares compounds with Cl transport mod. HEK293 parental cells, thallium flux FluoZin2, ouabain; baseline-ratio fluorescence slope, 10–20 s after thallium. thallium flux rate (normalised fluorescence) at 10 µM. 3,700 compounds, 46% hits;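 active = thallium flux rate significantly above the same plate's solvent-only control wells, beyond their mean plus 3 SD; inconclusive = the two replicate wells gave conflicting results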
KCC2 retest ouab = KCC2 inhibitors and activators, ouabain retest, confirmation, HEK-KCC2 cells; shares compounds with Cl transport mod; HEK293-KCC2, thallium flux FluoZin2 fluorescence; bidirectional: low = inhibitor, high = activator; raw Tl+ flux slope (below DMSO = inhibition, above = activation) at 10 µM; 3,700 compounds, 48% hits;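 active = thallium flux slope beyond 3 SD from same-plate DMSO control mean in most replicates, usually higher, sometimes lower; inconclusive = repeat tests gave conflicting results; inactive = no significant difference from controls in most replicates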;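 note: slope of initial-normalized fluorescence between seconds 10 and 20 after thallium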
HEK293 Tl flux2 = native HEK Tl+ uptake effects, second counter-screen – HEK cells, counterscreen 2, counter-screen for KCC2 modulator project, confirmation; HEK293 parental, thallium flux FluoZin-2 fluorescence slope; shares compounds with Cl transport mod; AID 1718, 2009; thallium flux slope at 10 µM; 3,700 compounds, 33% hits;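 active = thallium flux slope above the same plate's solvent-control mean plus 3 SD in both duplicate wells; inconclusive = duplicate wells that disagreed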;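 note: run without ouabain in cells lacking the KCC2 cotransporter; slope of fluorescence scaled to its starting value between 10 and 20 s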
Active calls of the source: *; i = inactive; ? = inconclusive; · = not tested or not shown; + = active, no number. Most compounds without a hit are left out; they make up all but 4.2% or so of the library.

SMILES | Insulin prom up | WT yeast gro inh | Cl transport mod | Rad51 HR inh | Autophagy HCS | SKKanGAS inh | KCC2 secondary | KCC2 bumet counter | KCC2 secondary2 | HEK counter1 | KCC2 retest ouab | HEK293 Tl flux2
CCOC(=O)Cc1csc(NC(=S)NC(=O)c2cc(OC)c(OC)c(OC)c2)n1 | -0.09 | · | 6.89* | 25.1 | · | 4.3 | 0.0159 | 0.0161* | 0.0302 | 0.00981* | 0.0186 | 0.0109
CC(C)(C)OC(=O)[C@H](Cc1ccccc1)NC(=O)c1nc[nH]c1C(=O)N[C@@H](Cc1ccccc1)C(=O)OC(C)(C)C | -1.23 | · | 3.41* | 1.2 | · | 70.1* | 0.00581 | 0.00404 | 0.0321 | 0.00721 | 0.0192 | 0.00922
O=C(/C=C/c1ccccc1)Nc1scc(-c2ccccc2)c1C(=O)O | 0.93 | -23.1 | -7.05* | -7.3 | + | 15.1 | 0.00916 | ? | 0.0265* | 0.00796 | 0.0135* | 0.0108
S=c1nc(Cc2ccc(Cl)cc2)[nH]c2ccccc12 | -1.05 | 5.5 | 66.6* | 23.9 | i | 10.6 | 0.0529* | 0.153* | 0.0437* | 0.0985* | 0.0848* | 0.0435*
O=C(c1cc(COc2ccc(F)cc2Cl)on1)N1CCC(OCc2cccnc2)CC1 | 0.65 | 13.5 | · | · | i | -16.8 | 0.00809 | 0.00643 | 0.0278 | 0.00698 | 0.0297* | 0.0103
CCCn1c(=O)n(C)c(=O)c2c(SC(C)C(=O)NCC3CCCO3)nc(CC(C)C)nc21 (centres undefined) | · | · | · | · | · | -1.7 | · | · | · | · | · | ·
CC(=O)c1ccc(C(=O)Nc2nnc(-c3ccc(Cl)cc3)o2)cc1 | 0.66 | 74.8 | 22.1* | -0.4 | · | 91.3* | 0.0219* | 0.0904* | ? | 0.0452* | 0.0497* | 0.0158*
Cc1cc(C(=O)COC(=O)CCc2nc3ccccc3s2)c(C)n1C | -0.17 | -48.1 | -3.2* | -3.8 | i | 1.9 | 0.00691 | ? | 0.0228* | 0.0063 | 0.0156* | 0.00883
Oc1oc(-c2cccc3ccccc23)nc1C=NCc1ccccc1 | · | -9.6 | 0.0231 | · | i | · | · | · | · | · | · | ·
COc1ccc(-c2n[nH]c(=S)n2-c2cc(OC)ccc2OC)cc1 | 0.04 | · | · | -6.1 | · | 6.5 | · | · | · | · | · | ·
O=C(CN1CCN(c2ccccc2F)CC1)c1c[nH]c2ccccc12 | -0.57 | -11.6 | -4.3* | · | i | -0.3 | 0.0092 | 0.00608 | 0.0316 | 0.00783 | 0.0233 | 0.0111*
c1ccc(CCCNc2ncnc3nc[nH]c23)cc1 | 0.16 | -10.5 | -0.242 | -5.5 | i | -0.9 | · | · | · | · | · | ·
Cc1ccc(Cn2c(SCC(N)=O)nc3c2c(=O)n(C)c(=O)n3C)cc1 | 0.28 | -10.5 | 4.83* | -3.0 | i | 1.4 | 0.00636 | ? | 0.0335 | 0.00753 | 0.0186 | 0.011
Cc1ccc(/C=C/C(=O)C2C(=O)c3ccccc3C2=O)cc1 | -0.06 | 8.6 | · | -4.1 | i | ? | 0.00593 | 0.0673* | 0.0628* | 0.0917* | 0.0719* | 0.0544*
Cc1cccc(C(=O)NC(=S)NNC(=O)Cc2ccccc2)c1 | 0.01 | 16.5 | 14.2* | -1.1 | i | 19.7 | 0.0185* | 0.0484* | 0.0369 | 0.0247* | 0.041* | 0.0146*
O=[N+]([O-])c1cc(S(=O)(=O)Nc2cccc(C(F)(F)F)c2)ccc1-n1nnc2ccccc21 | 0.4 | 25.5 | -3.22* | -0.2 | i | -0.9 | 0.00701 | 0.00556 | 0.0305 | 0.00733 | 0.0149* | ?
Cc1sc(NC(=O)CSC2=NCCS2)nc1-c1ccccc1 | -0.7 | 24.5 | · | 4.2 | i | 8.3 | 0.00783 | 0.0041 | 0.0328 | 0.00394 | 0.0191 | 0.0108
O=C(Nc1nc2c(Cl)cccc2s1)c1ccc(Br)o1 | 0.17 | 19.1 | · | -2.1 | i | 1.7 | ? | 0.0267* | 0.0326 | 0.0342* | 0.0309* | 0.0136*
O=C(CN1c2ccccc2Sc2ccccc21)NNC(=O)Nc1ccc(Cl)cc1 | -0.82 | · | 0.497 | 10.7 | · | 36.6 | · | · | · | · | · | ·
COc1ccc(Cn2c(-c3ccco3)nc3oc4ccccc4c(=O)c3c2=O)cc1 | 0.12 | 0.5 | 0.152 | -1.9 | i | ? | · | · | · | · | · | ·
CC(C)C1(C(C)C)OC(=O)c2ccccc21 | 0.14 | 11.2 | -0.139 | · | i | -9.7 | · | · | · | · | · | ·
Cc1cc(CN(C)C(=O)c2cc(COc3ccc(F)cc3Cl)on2)n[nH]1 | · | -8.8 | -4.7* | -3.6 | i | -26.0 | 0.00605* | ? | ? | 0.00832 | 0.0241 | 0.0107
CSc1ccc(Cl)c(C(=O)OCC(=O)NCC(C)C)c1 | 0.84 | 9.7 | -0.0755 | 1.5 | i | -0.7 | · | · | · | · | · | ·
COc1ccccc1Nc1ccc(C(=O)NCc2cccs2)cn1 | -0.38 | 5.8 | -0.122 | -7.1 | i | -3.5 | · | · | · | · | · | ·
Cc1ccc(-c2csc(NC(=O)CCNC(=O)c3ccccc3Cl)n2)cc1 | -0.25 | 38.6 | -3.78* | 8.5 | i | -6.2 | 0.00613 | 0.00466 | ? | 0.0076 | ? | 0.0101
CS(=O)(=O)N1N=C(c2cccs2)CC1c1ccc(Cl)o1 (centres undefined) | -0.53 | -4.9 | -0.942 | 33.6 | i | 4.4 | · | · | · | · | · | ·
COc1cccc(C2=NNC(=NCc3ccccc3)SC2)c1 | 0.16 | 6.1 | -0.118 | -10.4 | i | 1.9 | · | · | · | · | · | ·
